Results published in publication PMC2947842 (Bioorganic & medicinal chemistry, 2010).
Positions of bridges follow the written chain, without caps; N, C: chain ends. Non-standard residues stand in square brackets, D forms with d. Residues, ends and D or L forms follow the SMILES beside them.

System: B16/F1 melanoma cells
Assay: Clonogenic cytotoxicity
Format: cell-based, murine
Conditions: 0.1 μM peptide, 3 h incubation at 37 °C, colonies after 6 days
Outline: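 B16/F1 cells seeded at 200 cells/well and exposed for 3 h at 37 °C in culture medium to 0.1 μM test peptide, comparator peptides, or medium alone. Washed twice with PBS and regrown in medium for 6 days. Fixed in methanol:glacial acetic acid (3:1), hematoxylin-stained, and scored by microscope; colonies over 50 cells counted as survivors. Survival normalized to untreated (100%). Unpaired Student t-test, p<0.05.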

Question: Which “Decrease in clonogenic survival in comparison with the untreated group” value does the source give for `CC(C)[C@H](NC(=O)[C@@H]1CCCN1C(=O)[C@H](CCCNC(=N)N)NC(=O)[C@H](CS)NC(=O)[C@H](Cc1c[nH]c2ccccc12)NC(=O)[C@H](CCCNC(=N)N)NC(=O)[C@@H](Cc1ccccc1)NC(=O)[C@H](Cc1c[nH]cn1)NC(=O)[C@H](CCC(=O)O)NC(=O)[C@H](CS)NC(=O)[C@H](CS)NC(=O)[C@H](CCCNC(=N)N)NC(=O)[C@@H]1CC(=O)N[C@@H](CCCNC(=N)N)C(=O)NCC(=O)N[C@@H](CC(=O)O)C(=O)N[C@H](Cc2ccc(O)cc2)C(=O)N1)C(N)=O` [RGD-Arg-(Arg^11)CCMSH] (RGD[dY]DRCCEH[dF]RWCRPV-NH2; lactam N-5; C-terminus assumed) here?
Answer: Its value is 62%.

Question: For “[Cys^3,4,10, D-Phe^7, Arg^11]α-MSH3-13 [(Arg^11)CCMSH]”, which “Decrease in clonogenic survival in comparison with the untreated group” value is on record?
Answer: Its value is 11%.
